Experimental data: PMC2885802 (Current radiopharmaceuticals, 2010)

Experiments:
[1] = test system: receptor-positive M21 human melanoma xenografts; assay: Biodistribution study in nude mice bearing M21 xenografts; assay type: in vivo; settings: for tumor uptake with co-injection of antagonist: co-injection of 200 μg unlabeled IA; for tumor uptake: 1 h after i.v. injection; for excretion route: inferred from whole-body retention
Method in brief: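 Athymic nude mice carried s.c. right-flank xenografts from 3 × 10^6 M21 cells (grown in RPMI 1640, 10% FBS, 1% penicillin-streptomycin, 5% CO2). At about 200 mm3 tumor size, mice received i.v. 99mTc-labeled test compound (6.25 μCi, 0.231 MBq/6 pmol in PBS with 1% BSA). They were euthanized at set times for tissue %ID/g and tumor-to-organ ratios; n=4~15 per time point.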

[2] = Stability in PBS; assay type: physicochemical; settings: 18-h period of incubation
[3] = target: human integrin αvβ3 (Homo sapiens, UniProt P05106+P06756); assay: Receptor-binding assay; settings: 0.8 μM αvβ3, 37 °C, 3 hrs, n = 4
Sequence of human integrin αvβ3 (P06756 31-889 limits assumed): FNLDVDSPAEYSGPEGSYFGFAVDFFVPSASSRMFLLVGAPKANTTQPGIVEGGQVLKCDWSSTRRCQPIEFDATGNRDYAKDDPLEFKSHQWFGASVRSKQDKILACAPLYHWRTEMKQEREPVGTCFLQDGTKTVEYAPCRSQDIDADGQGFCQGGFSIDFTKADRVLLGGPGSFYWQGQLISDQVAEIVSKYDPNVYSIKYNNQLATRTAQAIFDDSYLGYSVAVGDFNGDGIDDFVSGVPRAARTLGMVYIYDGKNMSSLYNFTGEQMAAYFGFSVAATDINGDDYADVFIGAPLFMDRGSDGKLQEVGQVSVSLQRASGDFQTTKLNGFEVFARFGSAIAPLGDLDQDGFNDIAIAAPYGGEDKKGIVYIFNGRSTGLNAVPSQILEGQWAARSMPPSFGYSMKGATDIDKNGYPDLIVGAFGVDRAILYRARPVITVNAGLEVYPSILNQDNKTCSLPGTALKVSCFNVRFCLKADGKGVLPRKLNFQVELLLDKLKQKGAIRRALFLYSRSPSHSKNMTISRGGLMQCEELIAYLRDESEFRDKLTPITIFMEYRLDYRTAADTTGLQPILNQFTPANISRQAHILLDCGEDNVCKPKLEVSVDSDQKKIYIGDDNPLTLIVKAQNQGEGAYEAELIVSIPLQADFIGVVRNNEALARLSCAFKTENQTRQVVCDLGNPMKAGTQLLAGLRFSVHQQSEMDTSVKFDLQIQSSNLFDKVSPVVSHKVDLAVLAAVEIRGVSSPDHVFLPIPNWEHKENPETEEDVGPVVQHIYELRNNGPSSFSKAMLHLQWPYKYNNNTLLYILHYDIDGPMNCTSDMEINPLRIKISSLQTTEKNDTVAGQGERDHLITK
Sequence of human integrin αvβ3 (P06756 891-1048 partner limits assumed): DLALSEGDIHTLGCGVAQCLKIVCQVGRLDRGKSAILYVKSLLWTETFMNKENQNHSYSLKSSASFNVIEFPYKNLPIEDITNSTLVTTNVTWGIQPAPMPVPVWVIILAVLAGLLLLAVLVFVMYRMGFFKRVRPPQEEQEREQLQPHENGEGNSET
Sequence of human integrin αvβ3 (P05106 27-788): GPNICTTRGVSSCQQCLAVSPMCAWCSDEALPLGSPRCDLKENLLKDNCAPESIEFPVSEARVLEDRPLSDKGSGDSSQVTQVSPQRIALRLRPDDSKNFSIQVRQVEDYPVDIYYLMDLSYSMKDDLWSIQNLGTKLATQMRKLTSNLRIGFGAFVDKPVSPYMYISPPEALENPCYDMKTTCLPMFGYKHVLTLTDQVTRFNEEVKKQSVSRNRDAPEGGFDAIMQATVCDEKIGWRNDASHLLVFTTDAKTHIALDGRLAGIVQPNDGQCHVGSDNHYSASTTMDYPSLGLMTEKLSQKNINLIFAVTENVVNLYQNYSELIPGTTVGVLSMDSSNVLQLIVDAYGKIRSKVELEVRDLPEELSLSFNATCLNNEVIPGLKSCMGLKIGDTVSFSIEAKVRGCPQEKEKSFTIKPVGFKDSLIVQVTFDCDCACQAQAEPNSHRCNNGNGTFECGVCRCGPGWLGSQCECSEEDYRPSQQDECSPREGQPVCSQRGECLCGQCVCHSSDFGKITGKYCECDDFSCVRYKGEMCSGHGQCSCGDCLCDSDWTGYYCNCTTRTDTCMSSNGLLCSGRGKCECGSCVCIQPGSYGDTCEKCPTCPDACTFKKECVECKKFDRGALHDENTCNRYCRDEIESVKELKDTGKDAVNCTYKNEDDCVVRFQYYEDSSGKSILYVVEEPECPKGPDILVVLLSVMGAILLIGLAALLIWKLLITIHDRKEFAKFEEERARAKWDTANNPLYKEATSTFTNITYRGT
Method in brief: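 Purified 99mTc-labeled test compound (1.1×10^6 cpm, <2.5 pmol) was incubated with 2.6 to 51.2 pmol human integrin αvβ3 in PBS pH 7.2 at 37 °C for 3 hrs. Non-specific binding was taken with a 250-fold molar excess of unlabeled antagonist. Bound (7 min) and free (15 min) label were separated by size-exclusion HPLC (TSK G3000SWXL).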

[4] = Stability study in mouse serum; assay type: in vitro ADME; settings: 37 °C; for % of 99mTc radioactivity associated with 99mTcO4−1: mouse serum, 18 h; for % intact when incubated in serum: 18 hrs
Method in brief: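 Purified 99mTc-labeled test compound (116 μCi, 4.29 MBq) was added to mouse serum containing 0.04% sodium azide, buffered with sodium phosphate pH 7.2, and held at 37 °C. Timed aliquots went to size-exclusion HPLC (TSK G3000SWXL; 0.067 M sodium phosphate/0.10 M KCl, pH 6.8; 1.0 ml/min) with UV and online radioactivity detection. Intact, protein-bound and 99mTcO4− fractions were measured; N ≥ 3.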

[5] = guanidino group of IAC; ref not given; cited from earlier work
[6] = test system: αvβ3; settings: αvβ3 antagonist; not measured here, no ref given; cited from earlier work

^99mTc EDDA2/HYNIC-IAC [P1]
tumor uptake value over time ([1]; 4-h period): remained relatively unchanged | Tumor-to-organ ratio, Blood ([1]; 0.3 h): 0.90±0.20 | Tumor-to-organ ratio, Bone ([1]; 0.3 h): 1.29±0.23 | Tumor-to-organ ratio, Heart ([1]; 0.3 h): 1.91±0.43 | Tumor-to-organ ratio, Intestine ([1]; 0.3 h): 0.66±0.07 | Tumor-to-organ ratio, Kidney ([1]; 0.3 h): 0.51±0.12 | Tumor-to-organ ratio, Liver ([1]; 0.3 h): 0.72±0.12 | Tumor-to-organ ratio, Lung ([1]; 0.3 h): 0.72±0.10 | Tumor-to-organ ratio, Muscle ([1]; 0.3 h): 3.04±0.68 | Tumor-to-organ ratio, Spleen ([1]; 0.3 h): 0.71±0.07 | Tumor-to-organ ratio, Stomach ([1]; 0.3 h): 0.54±0.13 | Tumor-to-organ ratio, Blood ([1]; 1 h): 1.38±0.48 | Tumor-to-organ ratio, Bone ([1]; 1 h): 2.12±1.17 | Tumor-to-organ ratio, Heart ([1]; 1 h): 2.48±0.75 | Tumor-to-organ ratio, Intestine ([1]; 1 h): 0.60±0.19 | Tumor-to-organ ratio, Kidney ([1]; 1 h): 0.75±0.28 | Tumor-to-organ ratio, Liver ([1]; 1 h): 0.89±0.27 | Tumor-to-organ ratio, Lung ([1]; 1 h): 1.19±0.43 | Tumor-to-organ ratio, Muscle ([1]; 1 h): 6.11±1.80 | Tumor-to-organ ratio, Spleen ([1]; 1 h): 1.36±0.38 | Tumor-to-organ ratio, Stomach ([1]; 1 h): 0.40±0.20 | whole-body retention ([1]; 1 h): 39.58 ± 2.91 % ID | effect of unlabeled IA co-injection on tumor uptake ([1]; 1 h, 0, 10 and 200 μg unlabeled IA): blocked by unlabeled IA in a concentration dependent manner | tumor uptake with co-injection of antagonist ([1]; 1 h): 0.68 ± 0.06 % ID/g | tumor uptake [1]: 3.17±0.52 % ID/g | Tumor-to-organ ratio, Blood ([1]; 2 h): 2.19±0.18 | Tumor-to-organ ratio, Bone ([1]; 2 h): 2.46±0.19 | Tumor-to-organ ratio, Heart ([1]; 2 h): 3.23±0.48 | Tumor-to-organ ratio, Intestine ([1]; 2 h): 0.57±0.07 | Tumor-to-organ ratio, Kidney ([1]; 2 h): 0.85±0.08 | Tumor-to-organ ratio, Liver ([1]; 2 h): 1.02±0.12 | Tumor-to-organ ratio, Lung ([1]; 2 h): 1.50±0.09 | Tumor-to-organ ratio, Muscle ([1]; 2 h): 4.68±0.31 | Tumor-to-organ ratio, Spleen ([1]; 2 h): 1.30±0.12 | Tumor-to-organ ratio, Stomach ([1]; 2 h): 0.43±0.11 | Tumor-to-organ ratio, Blood ([1]; 4 h): 17.11±5.18 | Tumor-to-organ ratio, Bone ([1]; 4 h): 4.78±1.07 | Tumor-to-organ ratio, Heart ([1]; 4 h): 7.62±1.99 | Tumor-to-organ ratio, Intestine ([1]; 4 h): 0.46±0.15 | Tumor-to-organ ratio, Kidney ([1]; 4 h): 1.22±0.32 | Tumor-to-organ ratio, Liver ([1]; 4 h): 1.59±0.72 | Tumor-to-organ ratio, Lung ([1]; 4 h): 2.47±0.49 | Tumor-to-organ ratio, Muscle ([1]; 4 h): 7.84±1.78 | Tumor-to-organ ratio, Spleen ([1]; 4 h): 2.83±0.81 | Tumor-to-organ ratio, Stomach ([1]; 4 h): 1.53±0.80 | whole-body retention ([1]; 4 h): 27.25 ± 3.67 % ID | excretion route [1]: excreted primarily via the renal system | stability in PBS [2]: stable | receptor-bindability (% bound to αvβ3) [3]: 78.02 ± 13.48% | % of 99mTc radioactivity associated with 99mTcO4−1 [4]: 3% | % intact when incubated in serum [4]: 84%

CC(C)(CN)CNC(=O)NCCS(=O)(=O)N[C@@H](CNC(=O)c1ccc(OCCNC2=NCCCN2)cc1)C(=O)O.Cl [IAC, 4-[2-(3,4,5,6-tetrahydropyrimidin-2-ylamino)-ethyloxy]benzoyl-2-(S)-[N-(3-aminoneopenta-1-carbamyl)]-aminoethylsulfonylamino-β-alanine hydrochloride]
pKa [5]: ~ 12 | IC50 [6]: 2.94 nM

^99mTc PDA (tricin)/HYNIC-IAC [P2]
accumulation in liver and intestine compared with P1 ([1]; 4-h period): significantly higher accumulation | Tumor-to-organ ratio, Blood ([1]; 1 h): 1.83±0.16 | Tumor-to-organ ratio, Bone ([1]; 1 h): 1.48±0.37 | Tumor-to-organ ratio, Heart ([1]; 1 h): 2.64±0.36 | Tumor-to-organ ratio, Intestine ([1]; 1 h): 0.15±0.01 | Tumor-to-organ ratio, Kidney ([1]; 1 h): 0.62±0.05 | Tumor-to-organ ratio, Liver ([1]; 1 h): 0.46±0.27 | Tumor-to-organ ratio, Lung ([1]; 1 h): 0.83±0.22 | Tumor-to-organ ratio, Muscle ([1]; 1 h): 3.85±1.64 | Tumor-to-organ ratio, Spleen ([1]; 1 h): 1.09±0.15 | Tumor-to-organ ratio, Stomach ([1]; 1 h): 0.40±0.12 | whole-body retention ([1]; 1 h): 57.84 ± 5.15 % ID | tumor uptake with co-injection of antagonist ([1]; 1 h): 0.96 ± 0.30 % ID/g | tumor uptake [1]: 2.13±0.17 % ID/g | Tumor-to-organ ratio, Blood ([1]; 2 h): 2.58±0.25 | Tumor-to-organ ratio, Bone ([1]; 2 h): 2.73±0.54 | Tumor-to-organ ratio, Heart ([1]; 2 h): 3.85±0.57 | Tumor-to-organ ratio, Intestine ([1]; 2 h): 0.11±0.02 | Tumor-to-organ ratio, Kidney ([1]; 2 h): 0.81±0.07 | Tumor-to-organ ratio, Liver ([1]; 2 h): 0.45±0.30 | Tumor-to-organ ratio, Lung ([1]; 2 h): 1.34±0.51 | Tumor-to-organ ratio, Muscle ([1]; 2 h): 5.75±1.56 | Tumor-to-organ ratio, Spleen ([1]; 2 h): 1.95±0.27 | Tumor-to-organ ratio, Stomach ([1]; 2 h): 0.29±0.09 | Tumor-to-organ ratio, Blood ([1]; 4 h): 3.15±0.25 | Tumor-to-organ ratio, Bone ([1]; 4 h): 3.76±1.36 | Tumor-to-organ ratio, Heart ([1]; 4 h): 3.88±0.90 | Tumor-to-organ ratio, Intestine ([1]; 4 h): 0.07±0.00 | Tumor-to-organ ratio, Kidney ([1]; 4 h): 0.78±0.04 | Tumor-to-organ ratio, Liver ([1]; 4 h): 0.40±0.17 | Tumor-to-organ ratio, Lung ([1]; 4 h): 2.71±0.95 | Tumor-to-organ ratio, Muscle ([1]; 4 h): 6.33±1.57 | Tumor-to-organ ratio, Spleen ([1]; 4 h): 1.54±0.40 | Tumor-to-organ ratio, Stomach ([1]; 4 h): 0.27±0.05 | whole-body retention ([1]; 4 h): 54.04 ± 3.57 % ID | radioactivity at 1 h remained in the tumor at 4 h ([1]; 4 h relative to 1 h): 62% | excretion route [1]: excreted to a larger extent via the hepatobiliary system | stability in PBS [2]: stable | receptor-bindability (% bound to αvβ3) [3]: 51.05 ± 14.05% | % of 99mTc radioactivity associated with 99mTcO4−1 [4]: 9% | % intact when incubated in serum [4]: 77%
